According to publication PMC5077689 (FEBS letters, 2016):

Legend:
bovine lung sGC [1] = molecular target: T1, bovine lung sGC (Bos taurus, UniProt P16068+P19687); assay: NO; format: biochemical
T1 sequence (P19687 1-691): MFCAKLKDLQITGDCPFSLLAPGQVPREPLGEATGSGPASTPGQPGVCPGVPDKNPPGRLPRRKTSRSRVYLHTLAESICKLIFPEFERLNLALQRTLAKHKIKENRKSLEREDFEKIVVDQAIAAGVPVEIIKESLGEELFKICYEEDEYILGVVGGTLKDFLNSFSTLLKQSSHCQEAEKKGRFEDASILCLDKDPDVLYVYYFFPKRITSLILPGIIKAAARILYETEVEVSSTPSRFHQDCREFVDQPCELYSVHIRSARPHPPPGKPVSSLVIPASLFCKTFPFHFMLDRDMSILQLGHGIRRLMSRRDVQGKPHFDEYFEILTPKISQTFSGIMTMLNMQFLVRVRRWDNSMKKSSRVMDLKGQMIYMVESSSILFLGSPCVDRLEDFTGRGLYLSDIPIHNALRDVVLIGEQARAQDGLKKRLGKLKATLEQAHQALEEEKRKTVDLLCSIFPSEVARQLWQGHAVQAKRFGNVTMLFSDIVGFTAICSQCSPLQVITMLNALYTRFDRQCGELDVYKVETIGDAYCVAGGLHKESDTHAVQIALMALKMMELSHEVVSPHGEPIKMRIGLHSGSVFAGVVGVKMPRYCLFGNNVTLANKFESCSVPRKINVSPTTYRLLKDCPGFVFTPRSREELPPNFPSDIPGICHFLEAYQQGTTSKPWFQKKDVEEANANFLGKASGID
T1 sequence (P16068 1-619): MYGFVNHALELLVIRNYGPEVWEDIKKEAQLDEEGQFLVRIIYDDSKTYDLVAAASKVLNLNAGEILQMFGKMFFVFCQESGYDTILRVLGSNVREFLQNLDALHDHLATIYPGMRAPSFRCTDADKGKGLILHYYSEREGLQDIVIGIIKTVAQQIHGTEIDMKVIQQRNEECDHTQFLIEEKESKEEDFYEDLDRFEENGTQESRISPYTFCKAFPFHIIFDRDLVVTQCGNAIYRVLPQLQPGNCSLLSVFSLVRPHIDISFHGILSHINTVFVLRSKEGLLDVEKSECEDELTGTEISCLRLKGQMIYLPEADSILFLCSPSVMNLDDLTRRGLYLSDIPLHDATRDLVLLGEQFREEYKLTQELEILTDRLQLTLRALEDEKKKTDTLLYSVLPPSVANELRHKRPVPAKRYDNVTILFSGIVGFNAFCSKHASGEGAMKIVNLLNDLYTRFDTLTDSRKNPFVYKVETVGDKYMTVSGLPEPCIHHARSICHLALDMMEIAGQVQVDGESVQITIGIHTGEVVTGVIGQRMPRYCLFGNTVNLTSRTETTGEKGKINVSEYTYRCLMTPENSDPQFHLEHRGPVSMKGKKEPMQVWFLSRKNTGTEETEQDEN
Summary of the method: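 Screening and kinetics used bovine lung sGC diluted 17-fold in 50mM Tris pH 7.5, 5mM MgCl2, 2mM BME, 20% sucrose, 0.5mg/ml BSA. 1nM enzyme was preincubated with inhibitor 10 min at 37°C in 50mM Tris pH 7.5, 2mM BME, 5mM MgCl2. DMSO-matched controls (1–2.5%). GTP plus 100μM SNAP started a 10 min, 37°C reaction, stopped by 10 min boiling. cGMP measured by ELISA; 3 independent experiments.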

SHV-1 β-lactamase = SHV-1 β-lactamase (Klebsiella pneumoniae, UniProt P0AD64); assay: Promiscuous inhibition test with SHV-1 β-lactamase; format: biochemical; conditions: Fig S1
Sequence of SHV-1 β-lactamase (P0AD64 22-286): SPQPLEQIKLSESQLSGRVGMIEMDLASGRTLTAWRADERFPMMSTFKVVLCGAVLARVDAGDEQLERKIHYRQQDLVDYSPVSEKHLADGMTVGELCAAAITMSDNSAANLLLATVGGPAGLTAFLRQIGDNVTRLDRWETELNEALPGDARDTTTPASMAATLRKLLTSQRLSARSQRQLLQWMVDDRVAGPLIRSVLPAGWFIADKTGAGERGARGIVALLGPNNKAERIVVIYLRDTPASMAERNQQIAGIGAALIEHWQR

sGC catalytic domain = molecular target: T2, sGC catalytic domain (Homo sapiens, UniProt Q02108+Q02153); assay: Purified sGC catalytic domain activity assay; format: biochemical; conditions: 1μM catalytic domain, 3 GTP concentrations, inhibitor 0–600μM
T2 sequence (Q02108 481-608 limits assumed): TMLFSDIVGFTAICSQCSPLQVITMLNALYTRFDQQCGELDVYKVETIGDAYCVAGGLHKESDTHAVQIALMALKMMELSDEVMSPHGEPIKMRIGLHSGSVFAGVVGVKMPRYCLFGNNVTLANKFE
T2 sequence (Q02153 421-554 limits assumed): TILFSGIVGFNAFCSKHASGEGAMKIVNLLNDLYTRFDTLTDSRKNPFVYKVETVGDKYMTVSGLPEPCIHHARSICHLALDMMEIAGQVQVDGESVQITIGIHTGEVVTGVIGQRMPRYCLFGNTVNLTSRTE
Summary of the method: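 Heterodimeric α1/β1 catalytic domain was co-purified from mixed cell pellets by His-tag Ni-NTA (30–300mM imidazole elution steps). The tag was removed with TEV, and the protein gel-filtered in 50mM HEPES pH 7, 150mM NaCl and stored at −80°C. Inhibitor was preincubated with domain 10 min at 37°C with Mg2+. GTP started the reaction, stopped by boiling after 10 min. cGMP measured by ELISA; triplicate; SEM.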

bovine lung sGC [2] = molecular target: T1, bovine lung sGC; assay: BAY 41-2272 stimulated sGC activity assay; format: biochemical; conditions: 100μM inhibitor, range of BAY 41-2272, presence and absence of 1μM SNAP, 500μM GTP
bovine lung sGC [3] = molecular target: T1, bovine lung sGC; assay: BAY 58-2667 activated sGC activity assay; format: biochemical; conditions: 100μM inhibitor, 600μM GTP
Summary of the method: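 Bovine lung sGC, diluted 17-fold in 50mM Tris pH 7.5, 5mM MgCl2, 2mM BME, 20% sucrose, 0.5mg/ml BSA, used at 1nM. Preincubated 10 min at 37°C with varying BAY 58-2667 and inhibitor in 5mM MgCl2. 0.5% DMSO served as control. GTP added to start. Stopped by boiling; cGMP measured by ELISA. Triplicate, 3 independent experiments; SEM.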

[4] = Compound aggregation by dynamic light scattering; format: physicochemical; conditions: DYNAPRO, Fig S2
full length sGC = molecular target: T3, full length sGC (Bos taurus, UniProt P16068+P19687); assay: Size exclusion chromatography for sGC aggregation; conditions: 200μM compound, data not shown
T3 sequence (P19687 1-691): T1 sequence (P19687 1-691)
T3 sequence (P16068 1-619): T1 sequence (P16068 1-619)

Question: With `Nc1nc(=O)[nH]nc1Nc1ccc(O)cc1` [Compound 1] as the compound, how does the “inhibition of NO stimulated sGC activity, initial screen” value (bovine lung sGC [1]; 1nM sGC, 25μM GTP, 100μM SNAP, 10μM inhibitor) read?
Answer: Its value is “substantial inhibition”.

Question: What about the “α-value (mixed inhibition model)” value (bovine lung sGC [1]; global fit of steady state inhibition data, 100μM SNAP) of the same compound?
Answer: The value was 3.6.

Question: And the inhibition mechanism (bovine lung sGC [1]; judged from α-value of mixed model fit)?
Answer: The inhibition mechanism was “mostly non-competitive”.

Question: What about the “inhibition of SHV-1 β-lactamase” value (SHV-1 β-lactamase) of the same compound?
Answer: Its value is “did not inhibit”.

Question: And the “inhibition of the purified catalytic domain (in words)” value (sGC catalytic domain)?
Answer: The value was “did not observe significant inhibition”.

Question: What about the “inhibition of BAY 41-2272 stimulated sGC” value (bovine lung sGC [2]) of the same compound?
Answer: Its value is “inhibited”.

Question: What about the “inhibition of BAY 58-2667 activated sGC” value (bovine lung sGC [3]) of the same compound?
Answer: The value was 96%.

Question: And the “aggregate formation (dynamic light scattering)” value [4]?
Answer: Its value is “do not form detectably large aggregates”.

Question: And the “sGC aggregation caused by compound (size exclusion chromatography)” value (full length sGC)?
Answer: The value was “did not cause sGC aggregation”.
